Data on 24 sequences can be found in the EternaBench riboswitch data.

The test system of this data set is MS2 coat protein. The data set is described as follows: apparent Kd, MS2 coat protein; higher = weaker binding; RNA-MaP array; FMN 200 µM where present. An outline of the steps: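 Designs on Illumina sequencing-chip clusters, transcribed by stalled E. coli RNA polymerase, were exposed to SNAP-549-labelled MS2 coat protein in doubling steps from 0.7 or 1.5 nM up to 3 µM, without and then with constant ligand. The buffer held 100 mM Tris-HCl pH 7.5, 80 mM KCl, 4 mM MgCl2, BSA, DTT, yeast tRNA and Tween-20. Apparent Kd values are medians of filtered per-cluster binding-curve fits to green signal normalised to red-channel RNA signal and control-cluster median Fmax.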

[1] abbreviates: designed as: OFF switch for flavin mononucleotide, no ligand.
[2] abbreviates: ligand present: flavin mononucleotide, designed as: OFF switch for flavin mononucleotide.
The mark [3] stands for this setting: ligand present: flavin mononucleotide, designed as: ON switch for flavin mononucleotide.
The mark [4] stands for this setting: designed as: ON switch for flavin mononucleotide, no ligand.

In general, apparent Kd refers to the concentration giving half-maximal binding under the conditions of the assay. Consider “GCGCGGUAAGGAUAUCUGCACGGAAACAUGAGGAUCACCCAUGUUCAGAUGAUUCUUAUAAGAGAAGGUACUGACA”, for which the “apparent Kd” value runs as follows: under setting [1], 17.4 nM; under setting [2], 19.1 nM.
With “ACGUAUCAUGUCAGGAUAUAGCUAGCUACGGCUAGCUAGAAGGGACAUGAGGAUCACCCAUGUCAAAGAUACGU”, the “apparent Kd” value was determined as 14 nM under setting [1] and 19 nM under setting [2].
With “CCGAAUUAGUAGGAUAUAGGAGUCGAUAGACACCUAGAAGGACUAACAUGAGGAUCACCCAUGUGUCCUAUCGG”, the “apparent Kd” value was 14.6 nM under setting [1] and 31.5 nM under setting [2].
Take “CUGUGAUGGAUCCAGAAUUACAACAUGAGGAUCACCCAUGUGCAGGAUAUCGGGUUGAUAGGCGCCGAGAAGGGUAUGAUCACG”: the “apparent Kd” value under setting [1] turned out to be 164 nM and the “apparent Kd” value under setting [2] is 140 nM.
Turning to “GGUCCUUCUGUUAGGAUAUGCUUUGGGCUUCCGCAGUAGAAGGAACAUGAGGAUCACCCAUGUCCGAUGCCGUC”, the “apparent Kd” value reads like this: under setting [1], 86 nM; under setting [2], 88.1 nM.
As to “AUAAAACAUGAGGAUCACCCAUGUCAACAAAGUCGAGGAUAUGGGCAAAUAAAAUAAGAACCAGAAGGCGUAUAAU”, the “apparent Kd” value under setting [3] was determined as 94.3 nM.
On to “AAAUCAGCAGGAUAUGCGAUGUUGUGCUAGAUAGCGGGACCACAUGAGGAUCACCCAUGUAGAAGGGCUAGAUA”, for which the “apparent Kd” value runs as follows: under setting [1], 51.4 nM; under setting [2], 18.9 nM.
For “GGAGAUACAUGAGGAUCACCCAUGUAGGAUAUCGGGCCCAUAUAUGGCGAAAGCCAUAUAUGGGCCGAGAAGGGCGUACACACC”, the “apparent Kd” value is, setting by setting: under setting [1], 7.63 nM; under setting [2], 7.45 nM.
Consider “GUGGUCAGACAUGAGGAUCACCCAUGUGGAAUAAAUAAGGAGAAGGAUAUGCAAUAUAGGAUAUAGCAGAAGGUCUGGUUGGUG”, for which the “apparent Kd” value reads like this: under setting [4], 80.1 nM; under setting [3], 92.7 nM.
With “GGUGCGAUGUAGAAGGCAGAUCUGAUUCAGAUCUGAGGAUAUACAUGAGGAUCACCCAUGUUAAGGCACCGCACGAGAGUGCAA”, the “apparent Kd” value is, setting by setting: under setting [1], 7.4 nM; under setting [2], 13.7 nM.
In the case of “CGUCGAAAGGCGGGUCCAUCACCACAUGAGGAUCACCCAUGUAAGGAUAUCGGACUCAGAAAGAGCGAGAAGGUACAUAGUUAA”, the “apparent Kd” value amounted to 6.01 nM under setting [1] and 6.53 nM under setting [2].
On to “GAACAUGAGGAUCACCCAUGUUCUCCAGAAGGCCGUACAUUUAAAAGUGGAUGGAUUAGUGUUGCGGAGGAUAUGGAGGUGCAA”, for which the “apparent Kd” value came to 72 nM under setting [4] and 17.8 nM under setting [3].
With “CGCUACUACCAGAAGGACAUGAGGAUCACCCAUGUAGGAUAUGGGUUACAAGUACCAGUGUAAAGAAACUACGCUACGUAUGCG”, the “apparent Kd” value turned out to be 36.6 nM under setting [4] and 7.84 nM under setting [3].
On to “UUAAUUAUACAAGGAUAUCUAUUGUAGUUUCGACUUACAUGAGGAUCACCCAUGUUAAUAUGUUUAGAGAAGGUGUAUUUUCAG”, for which the “apparent Kd” value is 98.3 nM under setting [4] and 61.1 nM under setting [3].
Regarding “GGAGAGGACAGAGGAUAUACGUGCUAGAGAUACUAGCAAAAUUUCCUCACAUGAGGAUCACCCAUGUAGAAGGCUGUCCUAUCG”, the “apparent Kd” value is, setting by setting: under setting [1], 16.6 nM; under setting [2], 309 nM.
Regarding “GGAUGAUUAAUAGGAUAUUAUUUGUAAAUUGGUUAAGAAGGAUUAAUGAUUUAAACGACCUGUUACAUGAGGAUCACCCAUGUU”, the “apparent Kd” value was found to be 45.1 nM under setting [4] and 35.2 nM under setting [3].
With “AGCUAGUCAGGAUAUACGAACAUGUCGCCCGACGUGAAGGGACAUGAGGAUCACCCAUGUAGAAGGGACUAGCA”, the “apparent Kd” value worked out at 135 nM under setting [1] and 348 nM under setting [2].
For the sequence “AAAAAGGCAGGAUAUACAAAACAGGGAAACCUGAAAAGGAAACAUGAGGAUCACCCAUGUAGAAGGGCCAAGAA”, the “apparent Kd” value under setting [1] turned out to be 24.9 nM and the “apparent Kd” value under setting [2] is 35.3 nM.
As for “ACAUGAGGAUCACCCAUGUAUUUGUAGGAUAUACUCUAUUGUUUAUUACUCUAGUUAAAAUGUUUGUAGAAGGACAUUACAUGA”, the “apparent Kd” value was determined as 6.81 nM under setting [1] and 7.38 nM under setting [2].
With “CUUCGUAUAGAGGAUAUAGGAUACUUCGGUGUCCUAGAAGGCUGUACAUGAGGAUCACCCAUGUACUUCAGAUC”, the “apparent Kd” value by setting is: under setting [1], 12.1 nM; under setting [2], 14.3 nM.
For the sequence “UGGUACUAGGGAGGAUAUGGGAAGAAACAUGAGGAUCACCCAUGUUUAAGAAUGCCGAGAGGCAACUAGAAGGCCCUAGUACCU”, the “apparent Kd” value under setting [4] came out at 9.75 nM and the “apparent Kd” value under setting [3] stood at 4.99 nM.
Consider “UGGAAACAUGAGGAUCACCCAUGUAAAAGGUGGUUAGGAUAUGCAAAACGGAAAACGAAAGCAGAAGGGACAAAAA”, for which the “apparent Kd” value under setting [4] was determined as 412 nM and the “apparent Kd” value under setting [3] is 302 nM.
Taken in the same sequence, the figures for “CGCAAAGAUGGGUUUAAUGGAGCAUAGGAUAUGCUUGUACAUGAGGAUCACCCAUGUAAUAUUGUGCAGAAGGGUGCAUUUGCG” were 293 nM and 74.3 nM.
As for “GCUCUGUUAGGAUAUUUCGGCAUAGGUAUAACUUAAGCGUGAGAGAAGGAACAUGAGGAUCACCCAUGUUAAUC”, the “apparent Kd” value is 19.9 nM under setting [1] and 77.5 nM under setting [2].
